According to ChEMBL document CHEMBL3407441, “Design, synthesis and docking studies of novel thienopyrimidine derivatives bearing chromone moiety as mTOR/PI3Kα inhibitors” (Eur J Med Chem, 2015):

How the values were obtained:
[1] = target: T1, Phosphatidylinositol 4,5-bisphosphate 3-kinase catalytic subunit alpha isoform (Homo sapiens, UniProt P42336); assay: Inhibition of PI3K-alpha kinase (unknown origin) using ULight-4E-BP1 as substrate at 10 uM after 60 mins by luminescence assay; settings: in the assay text read “L-alpha-phosphatidylinositol” for “ULight-4E-BP1”
T1 sequence (P42336 whole entry, canonical isoform): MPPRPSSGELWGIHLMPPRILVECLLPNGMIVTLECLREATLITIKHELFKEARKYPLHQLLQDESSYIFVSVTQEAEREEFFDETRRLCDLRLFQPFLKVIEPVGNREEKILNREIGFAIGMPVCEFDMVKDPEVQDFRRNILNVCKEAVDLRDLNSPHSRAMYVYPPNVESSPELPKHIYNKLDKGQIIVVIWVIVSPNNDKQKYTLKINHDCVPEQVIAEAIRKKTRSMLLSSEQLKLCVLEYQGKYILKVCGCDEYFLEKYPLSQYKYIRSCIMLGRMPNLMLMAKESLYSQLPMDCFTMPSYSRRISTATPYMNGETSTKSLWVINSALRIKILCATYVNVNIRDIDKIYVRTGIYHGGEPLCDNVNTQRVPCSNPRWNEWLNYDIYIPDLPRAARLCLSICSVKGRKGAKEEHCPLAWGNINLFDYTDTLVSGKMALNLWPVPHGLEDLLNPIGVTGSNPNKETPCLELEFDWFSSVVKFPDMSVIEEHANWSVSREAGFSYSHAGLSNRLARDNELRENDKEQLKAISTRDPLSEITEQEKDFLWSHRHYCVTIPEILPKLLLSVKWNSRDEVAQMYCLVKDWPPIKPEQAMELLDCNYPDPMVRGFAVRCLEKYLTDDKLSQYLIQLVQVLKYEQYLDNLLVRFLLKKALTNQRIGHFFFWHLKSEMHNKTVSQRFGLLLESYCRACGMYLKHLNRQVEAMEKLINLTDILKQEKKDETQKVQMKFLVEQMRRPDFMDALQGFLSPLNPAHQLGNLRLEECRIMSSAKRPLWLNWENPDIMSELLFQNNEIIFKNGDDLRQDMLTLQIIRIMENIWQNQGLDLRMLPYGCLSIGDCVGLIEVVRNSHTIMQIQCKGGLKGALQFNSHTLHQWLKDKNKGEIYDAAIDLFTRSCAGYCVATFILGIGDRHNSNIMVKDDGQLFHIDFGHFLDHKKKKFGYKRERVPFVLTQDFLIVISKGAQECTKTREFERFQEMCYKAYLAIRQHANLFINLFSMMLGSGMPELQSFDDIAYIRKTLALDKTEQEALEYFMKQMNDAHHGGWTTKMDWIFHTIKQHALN
In short: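 Kinase-Glo luminescent assay with 10 nM PI3Kα protein and lipid substrate prepared in 3% octyl-glucoside. The reaction was started by adding ATP in reaction buffer and ran 60 min. It was stopped with Kinase-Glo buffer, then luminescence was read.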

[2] = target: T2, Serine/threonine-protein kinase mTOR (Homo sapiens, UniProt P42345); assay: Inhibition of mTOR kinase (unknown origin) using ULight-4E-BP1 as substrate after 1 hr by TR-FRET assay
[3] = Cytotoxicity against human PC3 cells after 72 hrs by MTT assay; format: functional, cell-based; settings: PC-3, 72 h
In short: (§1)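 MTT assay on H460 and PC-3 cells grown in MEM with 10% FBS. MTT was added at […] and incubated with the cells for 4 h at 37 °C. Formazan was dissolved in DMSO and absorbance read at 492 nm against a 630 nm reference. Each compound was tested three times per cell line; IC50 values are averages of two determinations.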

[4] = target: T1, Phosphatidylinositol 4,5-bisphosphate 3-kinase catalytic subunit alpha isoform; assay: Inhibition of PI3K-alpha kinase (unknown origin) using L-alpha-phosphatidylinositol as substrate after 60 mins by luminescence assay
[5] = Cytotoxicity against human H460 cells after 72 hrs by MTT assay; format: functional, cell-based; settings: NCI-H460, 72 h; in short: as §1
[6] = target: T2, Serine/threonine-protein kinase mTOR; assay: Ratio of (E)-4-((2-(4,6-dimorpholino-1,3,5-triazin-2-yl)hydrazono)methyl)-2,6-dimethoxyphenol IC50 to compound IC50 for mTOR kinase (unknown origin)
[7] = target: T1, Phosphatidylinositol 4,5-bisphosphate 3-kinase catalytic subunit alpha isoform; assay: Ratio of (E)-4-((2-(4,6-dimorpholino-1,3,5-triazin-2-yl)hydrazono)methyl)-2,6-dimethoxyphenol IC50 to compound IC50 for PI3K-alpha kinase (unknown origin)
[8] = Ratio of (E)-4-((2-(4,6-dimorpholino-1,3,5-triazin-2-yl)hydrazono)methyl)-2,6-dimethoxyphenol IC50 to compound IC50 for human H460 cells; format: functional
PC-3 = assay: Ratio of (E)-4-((2-(4,6-dimorpholino-1,3,5-triazin-2-yl)hydrazono)methyl)-2,6-dimethoxyphenol IC50 to compound IC50 for human PC3 cells; format: functional

| inhibition [1] | IC50 [2] | IC50 [4] | Ratio IC50 [6] | Ratio IC50 [7] | SMILES | IC50 [3] | IC50 [5] | Ratio IC50 [8] | Ratio IC50 (PC-3) |
| --- | --- | --- | --- | --- | --- | --- | --- | --- | --- |
| 95% | 3310 nM | 1810 nM |  |  | O=C(O)c1ccc2occ(/C=N/Nc3nc(N4CCOCC4)c4sccc4n3)c(=O)c2c1 | 6260 nM |  |  |  |
| 91.2% | 920 nM | 1530 nM |  |  | O=c1c(/C=N/Nc2nc(N3CCOCC3)c3ccsc3n2)coc2ccc([N+](=O)[O-])cc12 | 1420 nM | 3240 nM |  |  |
|  | 16600 nM |  |  |  | N#Cc1cccc(Cn2cc(/C=N/Nc3nc(N4CCOCC4)nc(N4CCOCC4)n3)c3ccccc32)c1 |  |  |  |  |
| 90.6% | 160 nM | 2350 nM | 8.6 | > 5 | O=C(O)c1ccc2occ(/C=N/Nc3nc(N4CCOCC4)c4ccsc4n3)c(=O)c2c1 | 850 nM | 1200 nM | 7.9 | 19.1 |
|  | > 30000 nM |  |  |  | Fc1cccc(Cn2cc(/C=N/Nc3nc(N4CCOCC4)c4sccc4n3)c3ccccc32)c1 |  |  |  |  |
| 58.8% | 4620 nM | > 10000 nM |  |  | O=c1c(/C=N/Nc2nc(N3CCOCC3)c3sccc3n2)coc2ccc([N+](=O)[O-])cc12 | 6900 nM |  |  |  |
|  |  | > 10000 nM |  |  | COc1cc(/C=N/Nc2nc(N3CCOCC3)nc(N3CCOCC3)n2)cc(OC)c1O |  |  |  |  |
